Measurements from different studies.
PDGFRA: Platelet-derived growth factor receptor alpha (PDGFRA, Homo sapiens, UniProt P16234)
PDGFRA T674I: Platelet-derived growth factor receptor alpha (PDGFRA, Homo sapiens, UniProt P16234, T674I)
PDGFRA V561D: Platelet-derived growth factor receptor alpha (PDGFRA, Homo sapiens, UniProt P16234, V561D)

SMILES	target	assay	setting	quantity	result
C[C@H](c1ccc(F)cc1)N(Cc1cccc(C(=O)O)c1)C(=O)c1cnc2ccccc2c1	PDGFRA	cell-free assay, competition with immobilised ligand	1 µM	remaining binding	100%
CC(C)(C)c1nc(-c2cccc(NS(=O)(=O)c3c(F)cccc3F)c2F)c(-c2ccnc(N)n2)s1	PDGFRA	enzyme activity, inhibitor, radiometric	1 µM	remaining activity	103%
Cc1ccc(NC(=O)c2ccc(C)c(C(F)(F)F)c2)cc1C#Cc1nn(C2CCC(O)CC2)c2ncnc(N)c12 (stereo not drawn)	PDGFRA	cell-free assay, inhibitor	10 µM	remaining signal	60%
CCN(CC)CCNC(=O)c1c(C)[nH]c(/C=C2\C(=O)Nc3ccc(F)cc32)c1C	PDGFRA	cell-free assay	0.5 µM	remaining signal	10.9%
COc1cc2ncnc(Nc3ccc(Oc4ccccc4)c(C)c3C)c2cc1OC	PDGFRA T674I	enzyme activity, inhibitor	1 µM	inhibition	9%
CCCOc1ccc(OC)c(F)c1C(=O)c1ccc(C(=O)N[C@@H]2CNC[C@H]2NC(=O)c2ccc3[nH]ncc3c2)cc1	PDGFRA V561D	enzyme activity, inhibitor	10 µM	remaining activity	6%
CCC(=N\O)/C(C)=C/c1ccc(F)cc1	PDGFRA	cell-free assay, competition with immobilised ligand	1 µM	remaining binding	78%
CC/C(=N\NC(=O)NCc1cccc(O)c1)c1ccc(O)c(C)c1O	PDGFRA T674I	enzyme activity, inhibitor	0.1 µM	inhibition	-0.2%
Cc1nccc(COC(=O)N2C[C@@H]3[C@@H](CNC(=O)c4ccc5[nH]nnc5c4)[C@@H]3C2)n1	PDGFRA	cell-free assay, competition with immobilised ligand	1 µM	remaining binding	80%
COc1cc(/C=C/C(=O)CC(=O)/C=C/c2ccc(O)c(OC)c2)ccc1O	PDGFRA	enzyme activity, inhibitor	1 µM	activity vs control	92%
O=C1NC(=O)c2cc(Nc3ccc(F)cc3)c(Nc3ccc(F)cc3)cc21	PDGFRA	cell-free assay, inhibitor	0.5 µM	remaining signal	101%
Cc1ccc(C(=O)Nc2ccc(CN3CCN(C)CC3)c(C(F)(F)F)c2)cc1C#Cc1cnc2cccnn12	PDGFRA	enzyme activity, inhibitor	23.5 nM	remaining activity	5.3%
COc1ccc2c(c1)O[C@H](c1ccc(OC)c(OC)c1)C[C@@H]2NC(=O)C1(c2ccc3c(c2)OC(F)(F)O3)CC1	PDGFRA	cell-free assay, competition with immobilised ligand	1 µM	remaining binding	87%
Cc1cnc(NC2CCOCC2)nc1-n1cnc(C(=O)NC(CN)c2cc(F)cc(Cl)c2)c1 (stereo not drawn)	Platelet-derived growth factor receptor alpha (PDGFRA, Homo sapiens, UniProt P16234, D842V)	enzyme activity, inhibitor, radiometric	1 µM	remaining activity	104%
Cc1cc(NC(=O)c2cccc3cc(-c4cccc5[nH]nc(N)c45)ccc23)ccc1F	PDGFRA	enzyme activity, inhibitor	0.1 µM	activity vs control	92%
Cc1ccc(NC(=O)c2ccc(CN3CCN(C)CC3)cc2)cc1Nc1nccc(-c2cccnc2)n1	PDGFRA	enzyme activity, inhibitor	0.5 µM	activity vs control	5.9%
O=C(N1CCS(=O)(=O)CC1)N1C[C@H](c2ccc(OC(F)(F)F)cc2)C[C@H](c2nc(C3CC3)no2)C1	PDGFRA	cell-free assay, competition with immobilised ligand	1 µM	remaining binding	100%
O=C(Nc1cnn(-c2csc(C(=O)NC3COC3)c2)c1)Nc1c(F)cccc1Cl	PDGFRA	enzyme activity, inhibitor	5 µM	remaining activity	107%
FC(F)(F)Oc1cccc(-c2cnc3ccc(-c4ccncc4)nn23)c1	PDGFRA	enzyme activity, inhibitor, radiometric	5 µM	activity vs control	49%
CCc1ccccc1C(=O)Nc1n[nH]c2c(C)c(F)c(C3C(C#N)=C(C)N(C)C(C)=C3C#N)cc12	PDGFRA	cell-free assay, competition with immobilised ligand	1 µM	remaining binding	100%
COc1cc2ncnc(Nc3ccc(Oc4ccccc4)cc3C)c2cc1OC	PDGFRA T674I	enzyme activity, inhibitor	1 µM	inhibition	0%
CNC(=O)c1cc2c(Oc3ccc(NC(=O)C4(C(=O)Nc5ccc(F)cc5)CC4)cc3)ccnc2cc1OC	PDGFRA V561D	enzyme activity, inhibitor, radiometric	1 µM	inhibition	101%
O=C(Nc1ccc(Oc2ccc(F)cc2)cc1)N1CCc2ncccc2[C@H]1c1ccc(F)cc1	PDGFRA	cell-free assay, competition with immobilised ligand	1 µM	remaining binding	95%
CNC(=O)c1cc(Oc2ccc(NC(=O)Nc3ccc(Cl)c(C(F)(F)F)c3)cc2)ccn1	PDGFRA V561D	enzyme activity, inhibitor	10 µM	inhibition	100%
COc1cc(Nc2cnc(C#N)c(O[C@H](C)CN(C)C)n2)ncc1-c1cnn(C)c1	PDGFRA	enzyme activity, inhibitor, radiometric	1 µM	remaining activity	60%
Cc1nc(Cc2cccc(C(F)(F)F)c2)sc1-c1ccc(C(N)=O)nc1	PDGFRA	cell-free assay, competition with immobilised ligand	1 µM	remaining binding	88%
CS(=O)(=O)CCNCc1ccc(-c2ccc3ncnc(Nc4ccc(OCc5cccc(F)c5)c(Cl)c4)c3c2)o1	PDGFRA	cell-free assay	0.5 µM	remaining signal	108%
Cc1ccc(C(=O)NCc2ccsc2)cc1C#Cc1cn(C(C)C)c2ncnc(N)c12	PDGFRA V561D	enzyme activity, inhibitor	1 µM	activity vs control	1%
O=C(Nc1cnn(-c2csc(C(=O)NC3COC3)c2)c1)Nc1ccccc1Cl	PDGFRA	enzyme activity, inhibitor	5 µM	remaining activity	95.2%
COc1cc(-c2cc(-c3ccc(N4CCNCC4)cc3)cnc2N)cc(OC)c1OC	PDGFRA T674I	enzyme activity, inhibitor	1 µM	inhibition	4%
